Source: ChEMBL document CHEMBL2434956, “Investigating the selectivity of metalloenzyme inhibitors” (J Med Chem, 2013)
The source made the active and inactive calls. The calls are words filed in the database; no cut-off is given here.

Legend:
[1] = molecular target: Histone deacetylase 2 (Homo sapiens) (UniProt Q92769); details: at 10 µM;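 further: fluorescence readout of HDAC2 deacetylase activity, compound preincubated with HDAC2 5 min before substrate, signal read after 30 min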
[2] = molecular target: T1, Macrophage metalloelastase (Homo sapiens, UniProt P39900); test: Inhibition of human recombinant MMP-12 using Mca-Pro-Leu-Gly-Leu-Dpa-Ala-Arg-NH2.AcOH as substrate at 10 uM preincubated for 30 mins prior to substrate addition measured for 30 mins by fluorescence assay relative to control
Method in brief: (§1)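 Human recombinant MMP-2 (1.16 U) or MMP-12 (0.007 U) in 50 mM HEPES, 10 mM CaCl₂, 0.05% Brij-35, pH 7.5, preincubated with inhibitor 30 min at 37 °C; 4 µM OmniMMP peptide then added. Fluorescence rise (ex 320/em 400 nm) over 30 min, as percent of no-inhibitor wells. Triplicate assays, triplicate wells; mean ± SD.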
Target sequence in this assay (P39900 106-470 limits assumed): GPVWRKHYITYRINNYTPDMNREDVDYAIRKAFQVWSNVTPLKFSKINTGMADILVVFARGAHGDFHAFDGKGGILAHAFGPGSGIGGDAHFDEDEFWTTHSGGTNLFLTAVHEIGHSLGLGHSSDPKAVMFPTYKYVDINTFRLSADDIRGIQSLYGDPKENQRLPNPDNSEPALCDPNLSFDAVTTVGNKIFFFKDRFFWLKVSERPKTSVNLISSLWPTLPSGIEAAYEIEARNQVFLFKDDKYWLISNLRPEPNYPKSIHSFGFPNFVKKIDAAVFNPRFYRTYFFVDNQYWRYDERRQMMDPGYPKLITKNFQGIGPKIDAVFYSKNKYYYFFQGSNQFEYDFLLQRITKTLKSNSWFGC

[3] = molecular target: T2, 72 kDa type IV collagenase (Homo sapiens, UniProt P08253); test: Inhibition of human recombinant MMP-2 using Mca-Pro-Leu-Gly-Leu-Dpa-Ala-Arg-NH2.AcOH as substrate at 10 uM preincubated for 30 mins prior to substrate addition measured for 30 mins by fluorescence assay relative to control
Method in brief: as §1
Target sequence in this assay (P08253 110-660 limits assumed): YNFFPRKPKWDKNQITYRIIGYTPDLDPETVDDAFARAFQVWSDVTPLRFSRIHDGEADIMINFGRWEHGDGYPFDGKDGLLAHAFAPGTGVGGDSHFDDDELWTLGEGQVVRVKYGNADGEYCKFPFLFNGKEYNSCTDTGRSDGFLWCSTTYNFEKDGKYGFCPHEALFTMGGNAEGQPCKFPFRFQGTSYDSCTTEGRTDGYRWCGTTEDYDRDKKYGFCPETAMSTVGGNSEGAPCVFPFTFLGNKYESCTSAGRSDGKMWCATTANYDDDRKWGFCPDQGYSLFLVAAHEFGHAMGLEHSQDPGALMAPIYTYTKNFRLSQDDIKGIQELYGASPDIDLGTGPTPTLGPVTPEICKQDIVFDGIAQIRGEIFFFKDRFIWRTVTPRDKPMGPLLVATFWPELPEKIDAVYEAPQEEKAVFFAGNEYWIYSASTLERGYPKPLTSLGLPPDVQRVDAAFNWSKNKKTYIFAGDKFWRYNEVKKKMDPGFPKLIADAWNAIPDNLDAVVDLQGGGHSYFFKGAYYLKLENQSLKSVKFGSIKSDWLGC

[4] = molecular target: T3, Tyrosinase (Agaricus bisporus) (UniProt O42713); test: Inhibition of mushroom tyrosinase assessed as L-DOPA conversion to melanin at 10 uM preincubated for 10 mins prior to substrate addition measured after 10 mins by spectrophotometric analysis
T3 sequence (whole entry): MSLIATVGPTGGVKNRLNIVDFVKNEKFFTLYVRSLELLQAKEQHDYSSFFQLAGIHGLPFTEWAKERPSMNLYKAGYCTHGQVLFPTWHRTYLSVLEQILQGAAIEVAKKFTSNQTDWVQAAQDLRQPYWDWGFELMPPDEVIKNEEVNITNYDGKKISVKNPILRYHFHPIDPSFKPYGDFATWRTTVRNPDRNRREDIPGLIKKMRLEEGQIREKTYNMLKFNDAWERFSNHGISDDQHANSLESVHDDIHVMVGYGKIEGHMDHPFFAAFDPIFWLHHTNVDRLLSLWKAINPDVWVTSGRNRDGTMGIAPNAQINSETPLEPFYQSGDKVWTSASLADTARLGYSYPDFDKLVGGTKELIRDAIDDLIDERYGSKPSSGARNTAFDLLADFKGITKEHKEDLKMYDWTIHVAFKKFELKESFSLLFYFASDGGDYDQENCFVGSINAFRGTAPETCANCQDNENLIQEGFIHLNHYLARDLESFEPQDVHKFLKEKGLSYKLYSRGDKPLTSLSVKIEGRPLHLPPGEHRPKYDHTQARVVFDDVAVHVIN
Method in brief: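 Mushroom tyrosinase (30 U) in 10 mM NaH₂PO₄ pH 6.8 with 10 µM inhibitor, 10 min at room temperature; background A475 taken, L-DOPA (0.5 mM) added, A475 read again after 10 min and background subtracted. No-inhibitor wells set as 100% activity. Triplicate assays, triplicate wells; mean ± SD.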

Trypsin (Homo sapiens) = Trypsin (Homo sapiens) (UniProt P07477+P07478+P35030); test: Inhibition of TPCK-treated trypsin (unknown origin) at 10 uM preincubated for 10 mins prior to substrate addition measured for 30 mins by spectrophotometric analysis; type: protein assay
Method in brief: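 Commercial colorimetric kit run per manufacturer; TPCK-treated trypsin (100 mU) in kit buffer, inhibitor at 10 µM; enzyme and inhibitor preincubated 10 min at room temperature before substrate addition.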

[5] = molecular target: Angiotensin-converting enzyme (Homo sapiens) (UniProt P12821); test: Inhibition of human recombinant ACE/CD143 somatic form using Mca-Pro-Leu-Gly-Leu-Dpa-Ala-Arg-NH2.AcOH as substrate at 10 uM preincubated for 10 mins prior to substrate addition measured for 30 mins by spectrophotometric analysis
Method in brief: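 Human recombinant somatic ACE/CD143 (20 ng) in 50 mM MES pH 6.5 with inhibitor at 10 µM, preincubated 10 min at 37 °C; OmniMMP fluorogenic peptide (4 µM) then added. Fluorescence (ex 320/em 400 nm) read over 30 min. Data normalized to uninhibited enzyme; triplicate assays, each inhibitor in triplicate; mean ± SD.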

[6] = molecular target: T1, Macrophage metalloelastase; test: Inhibition of human recombinant MMP-12 using Mca-Pro-Leu-Gly-Leu-Dpa-Ala-Arg-NH2.AcOH as substrate preincubated for 30 mins prior to substrate addition measured for 30 mins by fluorescence assay
Method in brief: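 Human recombinant MMP-12 (0.007 U) was preincubated with inhibitor at 37 °C for 30 min in 50 mM HEPES, 10 mM CaCl₂, 0.05% Brij-35, pH 7.5. OmniMMP substrate was then added, and fluorescence (ex 320/em 400 nm) was followed for 30 min. Activity is the fluorescence increase relative to no-inhibitor wells (set to 100%). Triplicate assays, each with triplicate inhibitor wells; mean ± SD.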
Target sequence in this assay (P39900 whole entry): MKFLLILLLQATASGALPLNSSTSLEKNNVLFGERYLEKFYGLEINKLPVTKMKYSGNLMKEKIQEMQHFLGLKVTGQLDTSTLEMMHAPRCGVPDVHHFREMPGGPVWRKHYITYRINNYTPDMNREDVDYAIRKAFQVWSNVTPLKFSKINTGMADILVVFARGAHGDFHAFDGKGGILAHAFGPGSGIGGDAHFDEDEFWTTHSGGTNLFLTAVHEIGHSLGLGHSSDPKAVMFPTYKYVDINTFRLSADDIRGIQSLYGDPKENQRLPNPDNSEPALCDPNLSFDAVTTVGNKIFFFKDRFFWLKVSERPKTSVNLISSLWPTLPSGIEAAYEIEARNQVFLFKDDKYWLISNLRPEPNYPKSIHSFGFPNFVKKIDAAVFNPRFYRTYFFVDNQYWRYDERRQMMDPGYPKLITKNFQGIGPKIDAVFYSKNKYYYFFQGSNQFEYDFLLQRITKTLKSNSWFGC

[7] = Inhibition of MMP (unknown origin); parameters: species or system Homo sapiens
[8] = molecular target: T2, 72 kDa type IV collagenase; test: Inhibition of human recombinant MMP-2 using Mca-Pro-Leu-Gly-Leu-Dpa-Ala-Arg-NH2.AcOH as substrate preincubated for 30 mins prior to substrate addition measured for 30 mins by fluorescence assay
Method in brief: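 Human recombinant MMP-2 (1.16 U) in 50 mM HEPES, 10 mM CaCl₂, 0.05% Brij-35, pH 7.5, is preincubated with inhibitor at 37 °C for 30 min. 4 µM OmniMMP substrate then starts the reaction. Fluorescence (ex 320/em 400 nm) is followed for 30 min. Activity is the fluorescence increase relative to no-inhibitor wells, as a percentage. Three assays, each in triplicate; mean ± SD.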
Target sequence in this assay (P08253 whole entry): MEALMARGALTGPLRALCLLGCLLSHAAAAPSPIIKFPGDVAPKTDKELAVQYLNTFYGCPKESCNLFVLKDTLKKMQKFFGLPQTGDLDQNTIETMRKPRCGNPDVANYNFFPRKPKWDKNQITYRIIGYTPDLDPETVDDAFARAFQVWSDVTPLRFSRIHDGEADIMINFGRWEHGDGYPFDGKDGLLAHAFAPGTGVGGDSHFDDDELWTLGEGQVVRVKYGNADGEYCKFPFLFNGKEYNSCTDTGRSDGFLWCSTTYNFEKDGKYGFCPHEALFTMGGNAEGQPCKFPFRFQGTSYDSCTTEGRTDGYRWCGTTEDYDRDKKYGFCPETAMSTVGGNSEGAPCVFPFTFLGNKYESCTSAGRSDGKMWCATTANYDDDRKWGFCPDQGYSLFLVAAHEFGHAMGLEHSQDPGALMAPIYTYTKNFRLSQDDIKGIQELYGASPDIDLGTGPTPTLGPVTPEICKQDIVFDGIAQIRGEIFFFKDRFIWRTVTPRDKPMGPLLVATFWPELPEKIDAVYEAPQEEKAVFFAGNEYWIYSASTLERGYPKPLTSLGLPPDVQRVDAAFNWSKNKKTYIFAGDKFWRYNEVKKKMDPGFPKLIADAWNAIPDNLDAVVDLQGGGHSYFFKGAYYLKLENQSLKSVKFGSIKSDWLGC

[9] = molecular target: Matrix metalloproteinase-9 (Homo sapiens, UniProt P14780); test: Inhibition of MMP-9 (unknown origin)
Homo sapiens = organism: Homo sapiens; test: Binding affinity to ferritin (unknown origin) assessed as removal of ferric ion at 1 mM measured for 1 hr by UV-vis spectrophotometric analysis

Sequence of Histone deacetylase 2 (Homo sapiens) (Q92769 whole entry): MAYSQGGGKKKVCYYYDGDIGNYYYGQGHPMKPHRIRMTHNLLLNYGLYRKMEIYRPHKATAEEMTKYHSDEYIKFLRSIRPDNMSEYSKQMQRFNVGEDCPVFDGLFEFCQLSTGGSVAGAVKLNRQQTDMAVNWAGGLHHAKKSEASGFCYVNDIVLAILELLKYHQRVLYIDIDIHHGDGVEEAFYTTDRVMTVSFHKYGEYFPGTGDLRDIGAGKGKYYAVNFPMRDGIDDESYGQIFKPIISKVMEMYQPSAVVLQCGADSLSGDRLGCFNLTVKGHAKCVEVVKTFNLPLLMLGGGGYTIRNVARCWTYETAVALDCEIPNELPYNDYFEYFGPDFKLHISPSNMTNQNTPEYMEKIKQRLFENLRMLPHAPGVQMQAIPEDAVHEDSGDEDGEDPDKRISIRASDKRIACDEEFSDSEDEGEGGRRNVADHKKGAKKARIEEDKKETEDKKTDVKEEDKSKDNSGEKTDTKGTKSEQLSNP
Sequence of Angiotensin-converting enzyme (Homo sapiens) (P12821 whole entry): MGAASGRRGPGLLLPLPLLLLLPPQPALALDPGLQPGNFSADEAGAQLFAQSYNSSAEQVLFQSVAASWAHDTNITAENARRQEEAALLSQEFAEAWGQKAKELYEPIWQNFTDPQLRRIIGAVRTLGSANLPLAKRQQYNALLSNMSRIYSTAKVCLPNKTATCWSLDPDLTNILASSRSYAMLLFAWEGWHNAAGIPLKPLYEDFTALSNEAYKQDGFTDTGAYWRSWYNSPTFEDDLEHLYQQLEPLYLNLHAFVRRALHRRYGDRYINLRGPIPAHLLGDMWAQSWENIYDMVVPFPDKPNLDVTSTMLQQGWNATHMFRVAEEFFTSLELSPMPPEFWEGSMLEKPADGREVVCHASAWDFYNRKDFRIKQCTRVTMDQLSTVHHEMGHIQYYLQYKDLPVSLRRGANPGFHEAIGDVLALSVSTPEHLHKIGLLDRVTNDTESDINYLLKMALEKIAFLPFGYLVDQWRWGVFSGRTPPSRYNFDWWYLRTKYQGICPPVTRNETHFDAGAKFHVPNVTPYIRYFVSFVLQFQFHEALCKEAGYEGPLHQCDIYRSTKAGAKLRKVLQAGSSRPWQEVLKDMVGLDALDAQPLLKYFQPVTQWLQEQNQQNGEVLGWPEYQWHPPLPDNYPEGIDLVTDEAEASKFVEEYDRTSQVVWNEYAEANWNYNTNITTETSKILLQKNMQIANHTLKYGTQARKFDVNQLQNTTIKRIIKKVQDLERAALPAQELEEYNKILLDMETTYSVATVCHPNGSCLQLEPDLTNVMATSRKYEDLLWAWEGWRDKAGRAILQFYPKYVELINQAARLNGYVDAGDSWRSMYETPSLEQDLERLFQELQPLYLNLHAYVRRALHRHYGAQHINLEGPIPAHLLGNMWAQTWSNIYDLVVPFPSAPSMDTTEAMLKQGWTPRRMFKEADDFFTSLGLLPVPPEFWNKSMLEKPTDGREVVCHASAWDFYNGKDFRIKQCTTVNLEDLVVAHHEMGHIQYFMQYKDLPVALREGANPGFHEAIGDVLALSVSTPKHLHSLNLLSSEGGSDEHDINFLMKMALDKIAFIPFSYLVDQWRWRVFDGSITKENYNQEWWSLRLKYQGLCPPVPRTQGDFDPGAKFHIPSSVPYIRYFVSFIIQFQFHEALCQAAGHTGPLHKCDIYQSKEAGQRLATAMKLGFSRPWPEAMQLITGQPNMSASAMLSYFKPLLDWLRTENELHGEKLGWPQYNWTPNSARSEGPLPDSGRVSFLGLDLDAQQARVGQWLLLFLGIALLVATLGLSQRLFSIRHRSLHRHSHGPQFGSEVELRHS
Sequence of Matrix metalloproteinase-9 (P14780 whole entry): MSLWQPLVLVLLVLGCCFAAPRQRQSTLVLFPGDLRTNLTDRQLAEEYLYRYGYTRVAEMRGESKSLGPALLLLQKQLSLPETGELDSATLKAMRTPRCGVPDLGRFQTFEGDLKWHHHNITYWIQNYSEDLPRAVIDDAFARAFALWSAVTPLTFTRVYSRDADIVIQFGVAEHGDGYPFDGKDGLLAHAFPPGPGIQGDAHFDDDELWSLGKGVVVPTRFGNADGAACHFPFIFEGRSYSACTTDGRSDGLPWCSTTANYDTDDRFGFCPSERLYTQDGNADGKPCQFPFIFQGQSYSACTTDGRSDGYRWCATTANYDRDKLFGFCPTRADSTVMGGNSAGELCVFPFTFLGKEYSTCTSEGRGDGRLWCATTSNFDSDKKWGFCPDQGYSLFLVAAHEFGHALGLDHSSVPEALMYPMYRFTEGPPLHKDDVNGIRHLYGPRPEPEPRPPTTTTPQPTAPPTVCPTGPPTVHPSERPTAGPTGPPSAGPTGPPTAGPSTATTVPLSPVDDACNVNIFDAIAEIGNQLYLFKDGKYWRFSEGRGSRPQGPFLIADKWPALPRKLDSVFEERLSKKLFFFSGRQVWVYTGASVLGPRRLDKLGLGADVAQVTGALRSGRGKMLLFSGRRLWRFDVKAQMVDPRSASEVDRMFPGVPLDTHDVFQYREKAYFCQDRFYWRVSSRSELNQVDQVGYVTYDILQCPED

For `C[C@H](CS)C(=O)N1CCC[C@H]1C(=O)O`, which inhibition [1] is on record?
The inhibition was “inactive”.

What about the inhibition [2] of the same compound?
The inhibition was “Active”.

What about the inhibition [3] of the same compound?
Its inhibition is less than 10%.

And the inhibition [4]?
The inhibition was “inactive”.

What about the inhibition (Trypsin (Homo sapiens)) of the same compound?
Its inhibition is “inactive”.

With `O=C(/C=C/c1ccc(Cl)cc1Cl)NO` as the compound, how does the inhibition [1] read?
Its inhibition is “Active”.

And the inhibition [2]?
Its inhibition is less than 25%.

And the inhibition [3]?
Its inhibition is less than 25%.

And the inhibition [4]?
The inhibition was “inactive”.

What about the inhibition (Trypsin (Homo sapiens)) of the same compound?
The inhibition was “inactive”.

Which inhibition [5] does the source give for `O=C(NCc1ccc(-c2ccccc2)cc1)c1cccc(=O)n1O` here?
The inhibition was “Active”.

What about the inhibition [1] of the same compound?
The inhibition was “inactive”.

What about the inhibition [2] of the same compound?
The inhibition was 100%.

And the inhibition [3]?
The inhibition was 80%.

And the IC50 [6]?
The IC50 was 18 nM.

And the inhibition [4]?
Its inhibition is “inactive”.

And the inhibition (Trypsin (Homo sapiens))?
Its inhibition is “inactive”.

What does the source list for `COc1ccc(S(=O)(=O)N(Cc2cccnc2)[C@@H](C(=O)NO)C(C)C)cc1` [CGS-27023A]?
inhibition [5]: Active; inhibition [1]: inactive; inhibition [2]: 95%; inhibition [3]: 95%; IC50 [7]: 8 nM; inhibition [4]: inactive; inhibition (Trypsin (Homo sapiens)): inactive

Which inhibition [1] does the source give for `CC(/C=C/C(=O)NO)=C\[C@@H](C)C(=O)c1ccc(N(C)C)cc1` here?
Its inhibition is “Active”.

What does the source list for `O=C(O)[C@H](Cc1ccccc1)NS(=O)(=O)c1ccc(-c2ccccc2)cc1`?
inhibition [5]: inactive; inhibition [1]: inactive; inhibition [2]: Active; inhibition [3]: Active; IC50 [8]: 240 nM; inhibition [4]: inactive; inhibition (Trypsin (Homo sapiens)): inactive; IC50 [9]: 310 nM

With `CC(=O)Nc1nnc(S(N)(=O)=O)s1` as the compound, how does the inhibition [1] read?
Its inhibition is “inactive”.

And the inhibition [2]?
The inhibition was “Active”.

What about the inhibition [3] of the same compound?
Its inhibition is “Active”.

What about the inhibition [4] of the same compound?
The inhibition was “inactive”.

What about the inhibition (Trypsin (Homo sapiens)) of the same compound?
The inhibition was “inactive”.

Which inhibition [1] does the source give for `CC(c1cc2ccccc2s1)N(O)C(N)=O` (centres undefined) here?
The inhibition was “inactive”.

What about the inhibition [2] of the same compound?
The inhibition was “Active”.

What about the inhibition [3] of the same compound?
The inhibition was “Active”.

What about the inhibition [4] of the same compound?
The inhibition was “inactive”.

What about the inhibition (Trypsin (Homo sapiens)) of the same compound?
The inhibition was “inactive”.

What does the source list for `Cc1nc(C(=O)NCc2ccc(F)cc2)c(O)c(=O)[nH]1`?
inhibition [1]: inactive; inhibition [2]: Active; inhibition [3]: 50%; inhibition [4]: inactive; inhibition (Trypsin (Homo sapiens)): inactive

What does the source list for `CC(=O)N(O)CCCCCNC(=O)CCC(=O)N(O)CCCCCNC(=O)CCC(=O)N(O)CCCCCN`?
inhibition [1]: inactive; Activity (Homo sapiens): Active; inhibition [2]: Active; inhibition [3]: Active; inhibition [4]: inactive; inhibition (Trypsin (Homo sapiens)): inactive

For `O=C(CCCCCCC(=O)Nc1ccccc1)NO`, which inhibition [5] is on record?
Its inhibition is “Active”.

What about the inhibition [2] of the same compound?
Its inhibition is less than 25%.

What about the inhibition [3] of the same compound?
The inhibition was less than 25%.

What about the inhibition [4] of the same compound?
The inhibition was “inactive”.

And the inhibition (Trypsin (Homo sapiens))?
The inhibition was “inactive”.
